The structures appear in SMILES notation. The source made the active and inactive calls. Unless noted, the rule behind the calls is not given here.

The target in data set [1] is Virion infectivity factor (Human immunodeficiency virus type 1 group M subtype B (isolate NY5)(HIV-1)) (UniProt P12504). Put plainly: Antagonist activity against HIV-1 Vif in human MT4 cells assessed as inhibition of viral infection at 50 uM measured after 16 hrs by cell-based assay. Particulars: Human immunodeficiency virus 1. Put shortly:
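Antiviral activity was measured against wild-type HIV-1 in permissive MT-4 cells as a Vif-specificity counter-screen. RN-18 was the positive control, and cells cultured without inhibitor were the negative control. "No activity" means no inhibition at 50 µM.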

The target is the same in data set [2]. Put plainly: Antagonist activity against HIV-1 GFP-tagged Vif in human HEK293FT cells co-expressing HA-tagged A3G assessed as downregulation of Vif expression expression at 50 uM measured after 16 hrs by immunoblotting method. Format: cell-based. Particulars: Human immunodeficiency virus 1. In outline: (§1)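 HEK293FT cells co-expressing HA-tagged A3G and either GFP-tagged Vif or Vif were incubated with or without compound (50 µM) for 16 h. Cell extracts were immunoblotted with anti-HA (A3G), anti-GFP (Vif) and anti-GAPDH antibodies. Untreated cells served as the comparison, and choline chloride was included as a negative control in the triazole series.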

The target is the same in data set [3]. Put plainly: Antagonist activity against HIV-1 GFP-tagged Vif in human HEK293FT cells co-expressing HA-tagged A3G assessed as upregulation of A3G levels at 50 uM measured after 16 hrs by immunoblotting method. Format: cell-based. The following applies: Human immunodeficiency virus 1. In outline:
as §1

Data set [4] has the same target. Put plainly: Antagonist activity against HIV-1 Vif in human H9 cells expressing A3G assessed as inhibition of viral replication by reverse transcriptase assay relative to vehicle-treated control. Format: cell-based. Particulars: Human immunodeficiency virus 1. In outline: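 Antiviral activity was measured against wild-type HIV-1 in non-permissive (A3G-expressing) H9 cells and reported as IC50. RN-18 was the positive control, and cells cultured without inhibitor were the negative control. Selected compounds were tested across doses, and MTS cell viability was checked in parallel at 50 µM.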

The next data set concerns HeLa. Put plainly: Cytotoxicity against human HeLa cells at 50 uM measured after 16 hrs by MTS assay relative to DMSO control. Type of data set: cell-based.

Chain of Virion infectivity factor (Human immunodeficiency virus type 1 group M subtype B (isolate NY5)(HIV-1)) (P12504 whole entry): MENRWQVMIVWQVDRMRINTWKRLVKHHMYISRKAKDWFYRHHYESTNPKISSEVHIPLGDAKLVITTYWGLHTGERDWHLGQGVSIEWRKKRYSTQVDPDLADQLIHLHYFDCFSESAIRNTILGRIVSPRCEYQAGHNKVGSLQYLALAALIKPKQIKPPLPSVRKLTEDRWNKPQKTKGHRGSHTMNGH

For `COc1ccc(Sc2ccccc2-c2cn(-c3c(F)cccc3OC)nn2)cc1`, the outcome in data set [1] was inactive.
On the same count and under the same terms, the result for `COc1cccc(-n2cc(-c3ccccc3Sc3ccc(N)cc3)nn2)c1OC` reads “inactive”; that for `COc1ccc(Sc2ccccc2-c2cn(-c3ccccc3OC)nn2)cc1`, “inactive”.
On the same count and under the same terms, the result for `COc1cccc(F)c1-n1cc(-c2ccccc2Sc2ccc([N+](=O)[O-])cc2)nn1` reads “inactive”; that for `COc1cccc(-n2cc(-c3ccccc3Sc3ccc(C(F)(F)F)cc3)nn2)c1OC`, “inactive”.
On the same count and under the same terms, the entry for `COc1ccc(-n2cc(-c3ccccc3S(=O)(=O)c3ccc([N+](=O)[O-])cc3)nn2)c(OC)c1` is “inactive”; for `COc1cccc(OC)c1-n1cc(-c2ccccc2S(=O)(=O)c2ccc(C(F)(F)F)cc2)nn1` it is “inactive”; for `COc1ccc(-n2cc(-c3ccccc3Sc3ccc(N)cc3)nn2)c(OC)c1` it is “inactive”.
In the case of `COc1ccc(-n2cc(-c3ccccc3Sc3ccc(C(=O)O)cc3)nn2)c(OC)c1`, the outcome in data set [1] was inactive.
With `COc1ccccc1-n1cc(-c2ccccc2S(=O)(=O)c2ccc(N)cc2)nn1`, the outcome in data set [1] was inactive. Further, the result in data set [2] and in data set [3] was Active.
Take `COc1ccc(OC)c(-n2cc(-c3ccccc3S(=O)(=O)c3ccc(C(F)(F)F)cc3)nn2)c1`: the result in data set [1] was inactive.
Take `COC(=O)c1ccc(Sc2ccccc2-c2cn(-c3c(OC)cccc3OC)nn2)cc1`: the result in data set [1] was inactive. For the same compound, in data set [4], the inhibition result is “Dose-dependent effect”. Besides, in the data set on HeLa, the Activity result is listed as “Non-Toxic”.
`COc1ccc(S(=O)(=O)c2ccccc2-c2cn(-c3ccc(OC)cc3OC)nn2)cc1`: in data set [1], the result was inactive.
Consider `COc1cccc(F)c1-n1cc(-c2ccccc2Sc2ccc(C(=O)O)cc2)nn1`, for which, in data set [1], the outcome was inactive.
On the same count and under the same terms, the entry for `COc1cccc(OC)c1-n1cc(-c2ccccc2S(=O)(=O)c2ccc(N)cc2)nn1` is “inactive”.
As for `COc1ccccc1-c1nnc(-c2ccccc2Sc2ccc([N+](=O)[O-])cc2)o1`, the outcome in data set [2] and in data set [3] was Active.
Take `COc1cccc(OC)c1-n1cc(-c2ccccc2S(=O)(=O)c2ccc(C(=O)O)cc2)nn1`: the outcome in data set [1] was inactive.
`COC(=O)c1ccc(Sc2ccccc2-c2cn(-c3ccc(OC)cc3OC)nn2)cc1`: in data set [1], the result was inactive. Also, the inhibition result in data set [4] was “Dose-dependent effect”. Also, the Activity entry in the data set on HeLa is recorded as “Non-Toxic”.
In the case of `COc1ccc(Sc2ccccc2-c2cn(-c3cccc(OC)c3OC)nn2)cc1`, in data set [1], the result was inactive.
Turning to `COc1ccccc1-n1nncc1-c1ccccc1Sc1ccc([N+](=O)[O-])cc1`, the result in data set [2] and in data set [3] was Active.
Turning to `COc1cccc(-n2cc(-c3ccccc3S(=O)(=O)c3ccc(C(F)(F)F)cc3)nn2)c1OC`, in data set [1], the outcome was inactive.
Same read-out and setting: the entry for `COc1ccc(-n2cc(-c3ccccc3S(=O)(=O)c3ccc(C(F)(F)F)cc3)nn2)c(OC)c1` is “inactive”; for `COc1cccc(OC)c1-n1cc(-c2ccccc2Sc2ccc(C(F)(F)F)cc2)nn1` it is “inactive”; for `COc1ccc(S(=O)(=O)c2ccccc2-c2cn(-c3cccc(OC)c3OC)nn2)cc1` it is “inactive”.
Take `COC(=O)c1ccc(Sc2ccccc2-c2cn(-c3cc(OC)ccc3OC)nn2)cc1`: the outcome in data set [1] was inactive. Moreover, the result in data set [2] and in data set [3] was Active.
On to `COc1ccc(-n2cc(-c3ccccc3S(=O)(=O)c3ccc(N)cc3)nn2)c(OC)c1`, for which the result in data set [1] was inactive.
On the same count and under the same terms, the result for `COC(=O)c1ccc(Sc2ccccc2-c2cn(-c3ccccc3OC)nn2)cc1` reads “inactive”; that for `COc1ccc(-n2cc(-c3ccccc3S(=O)(=O)c3ccc(C(=O)O)cc3)nn2)c(OC)c1`, “inactive”.
On the same count and under the same terms, the entry for `COC(=O)c1ccc(Sc2ccccc2-c2cn(-c3c(F)cccc3OC)nn2)cc1` is “inactive”; for `COc1cccc(-n2cc(-c3ccccc3S(=O)(=O)c3ccc(N)cc3)nn2)c1OC` it is “inactive”; for `COc1ccc(-n2cc(-c3ccccc3Sc3ccc([N+](=O)[O-])cc3)nn2)c(OC)c1` it is “inactive”.
For `COc1cccc(F)c1-n1cc(-c2ccccc2S(=O)(=O)c2ccc(N)cc2)nn1`, the result in data set [1] was inactive.
Consider `COc1ccc(S(=O)(=O)c2ccccc2-c2cn(-c3c(OC)cccc3OC)nn2)cc1`, for which the result in data set [1] was inactive.
Same read-out and setting: the result for `COC(=O)c1ccc(S(=O)(=O)c2ccccc2-c2cn(-c3ccccc3OC)nn2)cc1` reads “inactive”; that for `COc1ccccc1-n1cc(-c2ccccc2S(=O)(=O)c2ccc([N+](=O)[O-])cc2)nn1`, “inactive”.
Same read-out and setting: the entry for `COc1cccc(OC)c1-n1cc(-c2ccccc2S(=O)(=O)c2ccc([N+](=O)[O-])cc2)nn1` is “inactive”.
In the case of `COC(=O)c1ccc(S(=O)(=O)c2ccccc2-c2cn(-c3cc(OC)ccc3OC)nn2)cc1`, the outcome in data set [1] was inactive.
On the same count and under the same terms, the entry for `COc1cccc(-n2cc(-c3ccccc3S(=O)(=O)c3ccc(C(=O)O)cc3)nn2)c1OC` is “inactive”.
The same measure, in the same setting: the entry for `COc1cccc(F)c1-n1cc(-c2ccccc2S(=O)(=O)c2ccc(C(=O)O)cc2)nn1` is “inactive”.
Still for that read-out and setting: the result for `COc1ccc(Sc2ccccc2-c2cn(-c3cc(OC)ccc3OC)nn2)cc1` reads “inactive”.
Consider `COc1ccccc1-n1cc(-c2ccccc2Sc2ccc(C(=O)O)cc2)nn1`, for which the outcome in data set [1] was inactive.
Still for that read-out and setting: the entry for `COc1ccc(Sc2ccccc2-c2cn(-c3ccc(OC)cc3OC)nn2)cc1` is “inactive”; for `COC(=O)c1ccc(S(=O)(=O)c2ccccc2-c2cn(-c3c(F)cccc3OC)nn2)cc1` it is “inactive”; for `COc1cccc(F)c1-n1cc(-c2ccccc2S(=O)(=O)c2ccc([N+](=O)[O-])cc2)nn1` it is “inactive”.
In the case of `COc1ccc(OC)c(-n2cc(-c3ccccc3Sc3ccc(N)cc3)nn2)c1`, in data set [1], the outcome was inactive.
Still for that read-out and setting: the entry for `COc1cccc(OC)c1-n1cc(-c2ccccc2Sc2ccc([N+](=O)[O-])cc2)nn1` is “inactive”; for `COc1ccc(Sc2ccccc2-c2cn(-c3c(OC)cccc3OC)nn2)cc1` it is “inactive”; for `COc1ccc(S(=O)(=O)c2ccccc2-c2cn(-c3ccccc3OC)nn2)cc1` it is “inactive”.
Same read-out and setting: the result for `COc1cccc(F)c1-n1cc(-c2ccccc2Sc2ccc(N)cc2)nn1` reads “inactive”.
For the compound `COc1ccc(OC)c(-n2cc(-c3ccccc3Sc3ccc(C(F)(F)F)cc3)nn2)c1`, the result in data set [1] was inactive.
The same measure, in the same setting: the result for `COc1cccc(OC)c1-n1cc(-c2ccccc2Sc2ccc(C(=O)O)cc2)nn1` reads “inactive”; that for `COc1ccc(S(=O)(=O)c2ccccc2-c2cn(-c3cc(OC)ccc3OC)nn2)cc1`, “inactive”.
Same read-out and setting: the result for `COc1cccc(F)c1-n1cc(-c2ccccc2Sc2ccc(C(F)(F)F)cc2)nn1` reads “inactive”; that for `COc1ccccc1-n1cc(-c2ccccc2Sc2ccc(N)cc2)nn1`, “inactive”; that for `COc1ccc(OC)c(-n2cc(-c3ccccc3Sc3ccc(C(=O)O)cc3)nn2)c1`, “inactive”.
On the same count and under the same terms, the entry for `COc1ccccc1-n1cc(-c2ccccc2S(=O)(=O)c2ccc(C(F)(F)F)cc2)nn1` is “inactive”; for `COc1ccc(S(=O)(=O)c2ccccc2-c2cn(-c3c(F)cccc3OC)nn2)cc1` it is “inactive”.
On to `COC(=O)c1ccc(S(=O)(=O)c2ccccc2-c2cn(-c3cccc(OC)c3OC)nn2)cc1`, for which the result in data set [1] was inactive.
Still for that read-out and setting: the result for `COc1cccc(OC)c1-n1cc(-c2ccccc2Sc2ccc(N)cc2)nn1` reads “inactive”.
With `COc1ccc(OC)c(-n2cc(-c3ccccc3S(=O)(=O)c3ccc(C(=O)O)cc3)nn2)c1`, in data set [1], the result was inactive. Besides, the result in data set [2] and in data set [3] was Active.
With `COc1ccccc1-n1cc(-c2ccccc2S(=O)(=O)c2ccc(C(=O)O)cc2)nn1`, the result in data set [1] was inactive. Further, the outcome in data set [2] and in data set [3] was Active.
Turning to `COc1ccc(-n2cc(-c3ccccc3Sc3ccc(C(F)(F)F)cc3)nn2)c(OC)c1`, the outcome in data set [1] was inactive.
On the same count and under the same terms, the result for `COc1cccc(F)c1-n1cc(-c2ccccc2S(=O)(=O)c2ccc(C(F)(F)F)cc2)nn1` reads “inactive”; that for `COc1cccc(-n2cc(-c3ccccc3S(=O)(=O)c3ccc([N+](=O)[O-])cc3)nn2)c1OC`, “inactive”.
The same measure, in the same setting: the entry for `COC(=O)c1ccc(S(=O)(=O)c2ccccc2-c2cn(-c3c(OC)cccc3OC)nn2)cc1` is “inactive”.
On the same count and under the same terms, the result for `COc1cccc(-n2cc(-c3ccccc3Sc3ccc(C(=O)O)cc3)nn2)c1OC` reads “inactive”; that for `COC(=O)c1ccc(S(=O)(=O)c2ccccc2-c2cn(-c3ccc(OC)cc3OC)nn2)cc1`, “inactive”.

The values are drawn from ChEMBL document CHEMBL4431339, “1,2,3-Triazoles as Amide Bioisosteres: Discovery of a New Class of Potent HIV-1 Vif Antagonists” (J Med Chem, 2016).
